In ChEMBL document CHEMBL4011629, “New Disubstituted Quindoline Derivatives Inhibiting Burkitt's Lymphoma Cell Proliferation by Impeding c-MYC Transcription” (J Med Chem, 2017):
Activity calls are given as the source filed them. The calls are words filed in the database; no cut-off is given here.

How the values were obtained:
[1] = Stabilization of c-Myc Pu27 G-quadruplex DNA (unknown origin) assessed as induction of parallel G-quadruplex formation in presence of K+ ions by CD spectroscopic analysis
Method in brief: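 CD spectra: Pu27 at 5 μM in 10 mM Tris-HCl pH 7.4 without or with 100 mM KCl, annealed 95 °C 5 min, slow-cooled, kept at 4 °C overnight, with ligand. Scanned 230–400 in a 4 mm quartz cuvette, 1 nm bandwidth and step, 0.5 s/point; buffer baseline subtracted.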

[2] = Inhibition of NM23-H2 binding to 5'-biotin labeled c-Myc Pu27 G-quadruplex DNA (unknown origin) […] by ELISA
Method in brief: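 Biotin-Pu27 at 100 nM in 10 mM Tris-HCl pH 7.4 with 100 mM KCl was annealed and captured on streptavidin plates. Compound (serial halving from 50 μM in 3% BSA blocking buffer) was preincubated with 250 nM NM23-H2 for 1 h at 25 °C, then added to the DNA at 4 °C overnight. Bound protein was detected with anti-NM23-H2, an HRP secondary and TMB, read at A450; three replicates, DMSO control.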

[3] = species on record: Homo sapiens; assay: Stabilization of c-Myc G-quadruplex DNA in human CA46 cells assessed as decrease in amplification of exon-1 up to 4 uM after 12 hrs by RT-PCR method; type: cell-based
Method in brief: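 Exon-specific assay: RAJI and CA46 cells exposed to various ligand concentrations for 12 h; total RNA (2 μg) reverse-transcribed with oligo dT18 and M-MLV (42 °C 1 h). c-MYC exon 1 and exon 2, NM23-H2 and β-actin amplified by real-time PCR, products run on 1% agarose; untreated cells as control; three repeats, two-tailed unpaired t test.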

[4] = system: Raji; assay: Effect on NM23-H2 transcription level in human Raji cells up to 4 uM after 12 hrs by RT-PCR method; type: functional, cell-based
[5] = system: CCRF-CEM; assay: Antiproliferative activity against human CCRF-CEM cells after 12 hrs by MTT assay; type: functional, cell-based
Method in brief: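 RAJI, CCRF-CEM and U266B1 cells were seeded at 5 × 10^3 cells per well and exposed to compound for 12 h, with a DMSO vehicle control. MTT at 0.5 mg/mL was added for 4 h at 37 °C, then lysis solution overnight at 37 °C, and A570 was read. Assays were run in triplicate. IC50 was taken from the percentage survival relative to the negative control.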

[6] = system: Raji; assay: Antitumor activity against human Raji cells xenografted in NOD/SCID nude mouse assessed as reduction in tumor volume at 30 mg/kg, ip administered once daily for 2 weeks relative to control; type: functional
Method in brief: (§1)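 NOD/SCID mice were implanted subcutaneously in the underarm with RAJI cells (5 × 10^6 per 100 μL of RPMI 1640 with 10% serum). Tumours reached […] after 1 week, and mice were then randomised. […] Tumour volume was recorded daily and tumour weight at the end.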

[7] = species on record: Homo sapiens; assay: Stabilization of c-Myc G-quadruplex DNA in human U266B1 cells assessed as downregulation of c-Myc mRNA level up to 4 uM after 12 hrs by RT-PCR method; type: cell-based
Method in brief: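 RAJI, CCRF-CEM and U266B1 grown in RPMI 1640 with 10% fetal calf serum at 37 °C, plated at 1 × 10^6 cells/well overnight, then treated 12 h with 4, 2, 1 or 0.5 μM (DMSO control). RNA (2 μg) reverse-transcribed with oligo dT18/M-MLV; c-MYC, NM23-H2 and β-actin amplified by real-time PCR, checked on 1.5% agarose.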

[8] = Drug uptake in human Raji cells at 1 uM after 6 hrs; type: ADME, cell-based
[9] = system: Raji; assay: Antiproliferative activity against human Raji cells measured every 3 days up to 15 days; type: functional, cell-based
Method in brief: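 RAJI cells (1.0 × 10^5 per well, six-well plates) were exposed every 3 days to a subcytotoxic ligand concentration or 0.1% DMSO. At each point cells were counted and viability checked, then flasks were reseeded at 1.0 × 10^5 cells. This continued for 15 days.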

[10] = system: Raji; assay: Cell cycle arrest in human Raji cells assessed as accumulation at S phase after 6 hrs by propidium iodide staining based flow cytometry (reference value: 32.2%); type: functional
[11] = system: Raji; assay: Cell cycle arrest in human Raji cells assessed as accumulation at G0/G1 phase after 12 hrs by propidium iodide staining based flow cytometry (reference value: 38.5%); type: functional
[12] = system: Raji; assay: Cell cycle arrest in human Raji cells assessed as accumulation at G2/M phase after 24 hrs by propidium iodide staining based flow cytometry (reference value: 24.4%); type: functional
[13] = system: Raji; assay: Induction of apoptosis in human Raji cells assessed as necrotic cells at 0.5 uM after 12 hrs by Annexin V-FITC/propidium iodide staining based flow cytometry relative to control; type: functional
Method in brief: (§2)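 RAJI cells exposed to compound or control medium for 12 or 48 h were washed in PBS and resuspended in binding buffer. They were stained with FITC annexin V and PI for 15 min in the dark, and fluorescence was measured by flow cytometry.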

[14] = system: Raji; assay: Induction of apoptosis in human Raji cells assessed as early apoptotic cells at 1 uM after 12 hrs by Annexin V-FITC/propidium iodide staining based flow cytometry (reference value: 2.3%); type: functional; method in brief: as §2
[15] = system: Raji; assay: Induction of apoptosis in human Raji cells assessed as late apoptotic cells at 1 uM after 12 hrs by Annexin V-FITC/propidium iodide staining based flow cytometry relative to control; type: functional; method in brief: as §2
[16] = system: Raji; assay: Induction of apoptosis in human Raji cells assessed as late apoptotic cells at 1 uM after 48 hrs by Annexin V-FITC/propidium iodide staining based flow cytometry (reference value: 0.1%); type: functional; method in brief: as §2
[17] = system: Raji; assay: Induction of apoptosis in human Raji cells assessed as necrotic cells at 1 uM after 48 hrs by Annexin V-FITC/propidium iodide staining based flow cytometry relative to control; type: functional; method in brief: as §2
[18] = system: Raji; assay: Induction of apoptosis in human Raji cells assessed as downregulation of Cyclin D1 expression after 12 hrs by Western blot method; type: functional, cell-based
Method in brief: (§3)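 After compound exposure (12 h for cell-cycle and apoptosis markers), RAJI cells were lysed in 1% NP-40 buffer. Protein at 50 μg per lane was run on 3–12% SDS-PAGE and transferred to nitrocellulose. Blots were probed with primary antibodies (GAPDH as loading reference) and detected with an HRP secondary and enhanced chemiluminescence.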

[19] = system: Raji; assay: Induction of apoptosis in human Raji cells assessed as upregulation of cleaved PARP expression up to 4 uM after 12 hrs by Western blot method; type: functional, cell-based; method in brief: as §3
[20] = system: Raji; assay: Antitumor activity against human Raji cells xenografted in NOD/SCID nude mouse assessed as reduction in tumor weight at 15 to 30 mg/kg, ip administered once daily for 2 weeks relative to control; type: functional, organism-based; method in brief: as §1

- Activity [1]: Dose-dependent effect
- inhibition [2]: Dose-dependent effect
- IC50 [5]: 18.1 µM
- Drug uptake [8]: Active
SMILES: CN(C)CCCNc1c2ccccc2nc2c1oc1ccc(OCC3CCN(C)CC3)cc12
- Activity [3]: Active
- Activity [4]: inactive
- T/C [6]: 26.6%
- Activity [7]: inactive
- Activity [9]: Dose-dependent effect
- Activity [10]: 18.1%
- Activity [11]: 60.2%
- Activity [12]: 19.3%
- Activity [13]: 0%
- Activity [14]: 18.9%
- Activity [15]: 0.3%
- Activity [16]: 37%
- Activity [17]: 0%
- Activity [18]: Dose-dependent effect
- Activity [19]: Active
- Activity [20]: Active
